Tests used:
Glutamate NMDA receptor [1] = experiment: Antagonism at NMDA receptor by inhibition of depolarizations induced by 40 uM NMDA in rat cortical slice preparation.; format: functional
Glutamate NMDA receptor [2] = experiment: Affinity of [3H]-CGS- 19755 radioligand to rat N-methyl-D-aspartate (NMDA) receptor; format: protein-complex assay
[3] = target: Glutamate receptor ionotropic, kainate; experiment: Binding affinity against Ionotropic glutamate receptor kainate using [3H]-Kainic acid 19755 radioligand; format: protein-complex assay
How it was run: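 Displacement of radioligand binding in rat cortical tissue: [3H]AMPA for AMPA sites, [3H]kainic acid for kainate sites. Assays run in triplicate unless otherwise indicated; some IC50 values come from a single assay.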

[4] = target: Glutamate receptor ionotropic, kainate; experiment: Antagonism at Ionotropic glutamate receptor kainate by inhibition of depolarizations induced by 10 uM kainic acid in rat cortical slice preparation.; format: functional
[5] = target: T1, Glutamate receptor ionotropic, AMPA (Rattus norvegicus, UniProt P19490+P19491+P19492+P19493); experiment: Binding affinity against Ionotropic glutamate receptor AMPA using [3H]AMPA 19755 radioligand; format: protein-complex assay
[6] = target: T1, Glutamate receptor ionotropic, AMPA; experiment: Antagonism at AMPA receptor by inhibition of depolarizations induced by 40 uM AMPA in rat cortical slice preparation.; format: functional
[7] = target: Glutamate receptor ionotropic, kainate; experiment: Compound was tested for Ionotropic glutamate receptor kainate antagonistic activity by measuring its ability to inhibit depolarizations induced by 10 uM kainic acid in rat cortical slice preparation.; format: functional
Glutamate NMDA receptor [8] = experiment: Compound was tested for NMDA receptor antagonistic activity by measuring its ability to inhibit depolarizations induced by 40 uM NMDA in rat cortical slice preparation.; format: functional
[9] = target: T1, Glutamate receptor ionotropic, AMPA; experiment: Compound was tested for Ionotropic glutamate receptor AMPA antagonistic activity by measuring its ability to inhibit depolarizations induced by 40 uM AMPA in rat cortical slice preparation.; format: functional
[10] = target: Glutamate NMDA receptor (Rattus norvegicus) (UniProt P35439+Q00959+Q00960+Q00961+Q62645+Q8VHN2+Q9R1M7); experiment: Compound was tested for NMDA receptor antagonistic activity by measuring its ability to inhibit depolarizations induced by 40 uM NMDA in rat cortical slice preparation at 100 uM; format: functional
Mus musculus [11] = experiment: Effective dose to block maximal electroshock-induced convulsions in mice, administered intraperitoneally; format: functional; conditions: ip
Mus musculus [12] = experiment: Effective dose to block ATPA-induced muscle rigidity in mice at a dose of 30 mg/kg administered intraperitoneally; conditions: ip
Mus musculus [13] = experiment: (§1) Effective dose to produce neurological impairments in mice using the horizontal screen assay, administered intraperitoneally; format: functional; conditions: ip
How it was run: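 Mice dosed intraperitoneally 30 min before testing were placed on a horizontal screen, which was then turned upside down. Unimpaired mice climb back to the top within 2 min; failure indicates neurological impairment. This was done before MES testing.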

Mus musculus [14] = experiment: as §1; format: functional; conditions: ip; remark: listed apart in the source
How it was run: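 Mice dosed ip 30 min beforehand are placed on a horizontal screen, which is then turned upside down. Unimpaired mice climb back to the top within 2 min.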

Compound | IC50 (Glutamate NMDA receptor [1]) [µM] | IC50 (Glutamate NMDA receptor [2]) [µM] | IC50 [3] [µM] | IC50 [4] [µM] | IC50 [5] [µM] | IC50 [6] [µM] | also measured
CCOC(=O)[C@@H]1C[C@H]2C[C@@H](CCc3cc(OC)no3)CC[C@H]2CN1C(=O)OC | > 100 | > 100 | – | – | – | – | –
O=C(O)[C@H]1C[C@@H]2C[C@H](CCc3nnn[nH]3)CC[C@@H]2CN1 | – | – | > 100 | > 100 | > 100 | > 100 | –
O=C(O)[C@@H]1C[C@H]2C[C@H](CCS(=O)(=O)O)CC[C@H]2CN1 | > 100 | > 100 | > 100 | > 100 | > 100 | > 100 | –
O=C(O)[C@@H]1C[C@H]2C[C@H](CCc3nnn[nH]3)CC[C@H]2CN1 (stereo in doubt; (+)49) | – | – | 87 | 28.9 | 31.5 | 21.9 | –
CCOC(=O)[C@@H]1C[C@H]2C[C@@H](CCC(=O)NS(=O)(=O)c3ccccc3)CC[C@H]2CN1C(=O)OC | > 100 | > 100 | > 100 | > 100 | > 100 | > 100 | –
O=C(O)[C@@H]1C[C@H]2C[C@H](CSc3nn[nH]n3)CC[C@H]2CN1 (stereo in doubt; (-)28) | – | 29.8 | > 100 | – | 70.5 | – | IC50 [7]: > 100 µM; IC50 (Glutamate NMDA receptor [8]): 62.2 µM; IC50 [9]: > 100 µM
O=C(O)[C@@H]1C[C@H]2C[C@@H](CCc3nn[nH]n3)CC[C@H]2CN1 [TEZAMPANEL ANHYDROUS] | – | 12.1 | 28.1 | – | 14 | 1.8 | –
O=C(O)[C@@H]1C[C@H]2C[C@@H](CS(=O)(=O)c3nnc[nH]3)CC[C@H]2CN1 (stereo in doubt; (-)36) | – | > 100 | > 100 | – | 0.6 | – | –
O=C(O)[C@@H]1C[C@H]2C[C@@H](CNc3nn[nH]n3)CC[C@H]2CN1 (racemic) | > 100 | > 100 | > 100 | > 100 | > 100 | > 100 | –
O=C(O)[C@@H]1C[C@H]2C[C@H](CCc3nnn[nH]3)CC[C@H]2CN1 (stereo in doubt; (-)49) | – | 76.9 | – | – | – | – | –
O=C(O)[C@@H]1C[C@H]2C[C@@H](CCc3nn[nH]n3)CC[C@H]2CN1 | – | – | – | – | – | – | inhibition [10]: 60%
CCOC(=O)[C@@H]1C[C@H]2C[C@@H](CCC(=O)NS(C)(=O)=O)CC[C@H]2CN1C(=O)OC | > 100 | > 100 | > 100 | > 100 | > 100 | > 100 | –
O=C(O)[C@@H]1C[C@H]2C[C@@H](CCc3nn[nH]n3)CC[C@H]2CN1 (racemic) [TEZAMPANEL ANHYDROUS] | – | – | – | – | – | – | ED50 (Mus musculus [11]): 9 mg/kg; ED50 (Mus musculus [12]): 3.6 mg/kg; ED50 (Mus musculus [13]): 19.6 mg/kg
O=C(O)[C@@H]1C[C@H]2C[C@H](CCc3cc(O)no3)CC[C@H]2CN1 | – | > 100 | > 100 | – | > 100 | – | ED50 (Mus musculus [14]): > 100 mg/kg; ED50 (Mus musculus [11]): 31.1 mg/kg; ED50 (Mus musculus [12]): 8.8 mg/kg
O=C(O)[C@@H]1C[C@H]2C[C@@H](CSc3nn[nH]n3)CC[C@H]2CN1 (racemic) | – | 29.4 | 30.1 | – | 0.9 | – | IC50 (Glutamate NMDA receptor [8]): > 100 µM; IC50 [9]: 19.8 µM
O=C(O)[C@@H]1C[C@H]2C[C@H](CCP(=O)(O)O)CC[C@H]2CN1 | > 100 | > 10 | – | > 100 | > 10 | > 100 | –

Source: ChEMBL document CHEMBL1129329, “Structure-activity studies of 6-substituted decahydroisoquinoline-3-carboxylic acid AMPA receptor antagonists. 2. Effects of distal acid bioisosteric substitution, absolute stereochemical preferences, and in vivo activity” (J Med Chem, 1996)
